Screening results from PubChem.
Most compounds without a hit are left out; they make up all but 2.6% or so of the library.
IMP-1 inhibitor: IMP-1 metallo-beta-lactamase inhibitors, primary screen, biochemical, epi-absorbance readout, Pseudomonas aeruginosa enzyme; AID 1556, 2009; purified IMP-1, nitrocefin hydrolysis, epi-absorbance fluorescence; 0.45% of 290,000 active; inhibition, % at 5.6 µM;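 active = inhibition above the mean plus 3 SD of all compounds in the same screening run, cut at about 4.5% in these data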
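assay system = purified recombinant IMP-1 metallo-beta-lactamase enzyme | schedule = 15 min preincubation plus 25 min reaction at 25 °C | signal = Epi-absorbance fluorescence, 480 nm excitation, 530 nm emission | read-out basis = percent inhibition from optical density relative to buffer-blank wells | controls = IMP-1 with DMSO as 0%, enzyme-free DMSO as 100%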
Runt-SMMHC FRET: inhibitors of RUNX1 Runt–CBFb-SMMHC binding, primary screen, biochemical, FRET, Cerulean-Runt, Venus-CBFb-SMMHC, uHTS; Runt-related transcription factor 1 (Homo sapiens) + Core-binding factor subunit beta …; Cerulean-Runt/Venus-CBFb-SMMHC FRET ratio 530/480, 1 h; inhibition, % at 20 µM; 0.74% of 220,000 active; AID 1434, 2008;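 active = mean inhibition across duplicate retests at 20 µM reaching about 50%, limit read from the data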;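 note: inhibitors lower the FRET ratio by blocking Runt binding to CBFb-SMMHC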
Target sequence (Q01196 whole entry, looked up): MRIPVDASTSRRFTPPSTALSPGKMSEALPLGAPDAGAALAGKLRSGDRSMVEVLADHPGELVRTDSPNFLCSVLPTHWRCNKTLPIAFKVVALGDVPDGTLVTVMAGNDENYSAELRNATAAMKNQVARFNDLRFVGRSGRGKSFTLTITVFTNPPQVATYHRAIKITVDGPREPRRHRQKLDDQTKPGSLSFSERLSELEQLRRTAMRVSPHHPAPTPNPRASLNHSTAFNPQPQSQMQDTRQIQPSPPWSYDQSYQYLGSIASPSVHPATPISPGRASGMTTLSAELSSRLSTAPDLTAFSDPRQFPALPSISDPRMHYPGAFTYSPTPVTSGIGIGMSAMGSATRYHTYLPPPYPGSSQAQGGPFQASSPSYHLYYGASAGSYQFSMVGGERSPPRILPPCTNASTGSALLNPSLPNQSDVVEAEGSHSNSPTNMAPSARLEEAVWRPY
Target sequence (Q13951 whole entry, looked up): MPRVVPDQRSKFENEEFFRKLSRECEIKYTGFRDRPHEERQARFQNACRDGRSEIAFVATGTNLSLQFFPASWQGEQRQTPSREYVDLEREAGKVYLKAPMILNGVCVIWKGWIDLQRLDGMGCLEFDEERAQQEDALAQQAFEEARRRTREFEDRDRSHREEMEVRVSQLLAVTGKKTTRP
VIM-2 inh: VIM-2 metallo-beta-lactamase inhibitors, primary screen, biochemical, epi-absorbance readout, Pseudomonas aeruginosa enzyme. purified VIM-2, nitrocefin hydrolysis, epi-absorbance fluorescence. 0.89% of 290,000 active. inhibition, % at 5.6 µM. AID 1527, 2009;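 active = inhibition above the mean of all tested compounds plus 3 SD, cutoff set per screening run, cut at about 7.5% in these data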;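 note: red hydrolysis product quenches plate fluorescence so inhibitors raise well fluorescence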
Runt-CBFb FRET: inhibitors of RUNX1 Runt–CBFb binding, primary screen, biochemical, FRET, Cerulean-Runt, Venus-CBFb, uHTS | Runt-related transcription factor 1 (Homo sapiens) + Core-binding factor subunit beta … | inhibition, % at 20 µM | 0.46% of 220,000 active | Cerulean-Runt/Venus-CBFb FRET ratio 530/480, 1 h;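 active = inhibition over about 50% at 20 µM in the single-dose screen, limit read from the data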
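Assay system: Cerulean-Runt domain fusion protein, energy donor; Signal: fluorescence energy transfer, 422 nm excitation, 530/480 nm emission; Timing: 1 h compound exposure, room temperature; Control set: unlabeled CBFb; Medium: Tris buffer pH 7.5 with salts and BSA; Compound: single test concentration of 20 µM, 1% DMSO final; Probe or stimulus: Venus-CBFb 100 nM.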
RanGTP-Imp inh: inhibitors of RanGTP-importin-beta interaction, primary screen, biochemical, FRET, CFP-Ran, YFP-importin-beta, homogeneous; cell-free CFP-Ran/YFP-importin-beta FRET ratio; inhibition, % (concentration not given with the values); 1.1% of 300,000 active; AID 2216, 2009;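 active = more than half of the replicate wells show a fall in the fluorescence ratio signal beyond about 16%, limit read from the data, passing the limit was not always enough; inconclusive = exactly half of the replicate wells pass the set limit; inactive = fewer than half of replicates pass the limit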
A number is an active result; . = inactive; ? = inconclusive; / = no result shown.

SMILES	IMP-1 inhibitor	Runt-SMMHC FRET	VIM-2 inh	Runt-CBFb FRET	RanGTP-Imp inh
O=C1NC(=O)N(Cc2ccccc2)C(=O)/C1=C\C=C\c1ccco1	.	.	.	.	?
CCCCCn1c(=O)c(C(=O)NCc2ccco2)c(O)c2ccccc21	.	.	.	.	.
C[C@]12CC[C@H](OS(=O)(=O)O)CC1=CC[C@@H]1[C@@H]2CC[C@]2(C)C(=O)CC[C@@H]12	/	/	/	/	.
COC(=O)C1C=C2c3cccc4[nH]cc(c34)CC2N(C)C1 (stereo not given)	6.8	.	.	.	/
C[C@H]1CC[C@@H]2[C@@H](C)[C@H]3[C@H](C[C@H]4[C@@H]5CC=C6C[C@@H](O[C@@H]7O[C@H](CO)[C@H](O)[C@H](O[C@@H]8O[C@H](CO)[C@@H](O)[C@H](O)[C@H]8O)[C@H]7O[C@@H]7O[C@@H](C)[C@H](O)[C@@H](O)[C@H]7O)CC[C@]6(C)[C@H]5CC[C@]34C)N2C1	.	.	.	.	16.7
O=C1NC(=O)N(Cc2ccccc2)C(=O)/C1=C/N1CCCc2ccccc21	.	.	.	.	30.4
CCOc1ccc(NC(=O)c2c(O)[nH]c(=O)[nH]c2=O)cc1	/	/	/	/	.
CC1OC(NCCc2ccccc2)C(O)C(O)C1O (stereo not given)	.	.	.	.	.
COC(=O)c1cn(C(=O)c2cccc3ccccc23)c2ccccc12	.	.	.	.	.
C=CCn1c(O)c(C(C)=NC2CCN(Cc3ccccc3)CC2)c(=O)[nH]c1=O	.	.	8.7	.	.
CN1C(=O)/C(=C/c2ccc(Cl)s2)C(=O)NC1=S	9.7	/	.	/	.
CN1c2ccc([N+](=O)[O-])cc2CC2(C(=O)NC(=O)N(c3ccc(Br)cc3)C2=O)C1c1ccccc1 (stereo not given)	.	.	.	.	.
COCCCNC(=O)c1c(NC(=O)c2ccco2)n(Cc2ccccc2)c2nc3ccccc3nc12	.	/	.	.	44.0
COc1ccc(CCNCc2ccccc2)cc1	.	/	.	/	.
Cc1ccc2cc(C=C(C#N)C#N)c(Cl)nc2c1	.	.	.	.	50.8
COC(=O)c1c(N)n(Cc2ccc(OC)cc2)c2nc3ccccc3nc12	.	118.5	.	.	/
COC(=O)c1c(C)n(Cc2ccco2)c2ccc(O)cc12	.	.	.	.	.
CCOP(=O)(OCC)C(C)(C)NC(=O)C(Cl)(Cl)Cl	.	.	.	.	84.5
COC(=O)c1c2[n+](cc3cc(OC)c(OC)cc13)CCc1cc(OC)c(OC)cc1-2	/	/	/	/	.
CCOC(=O)c1c(C)n(Cc2ccco2)c2ccc(OC)cc12	.	.	.	.	.
NP(=O)(Oc1ccc(Cl)cc1)Oc1ccc(Cl)cc1	7.7	.	.	.	.
C[N+]12CCC(CC1)C(C(O)(c1ccccc1)c1cccs1)C2 (stereo not given)	11.8	.	.	.	.
O=C(O)CP(=O)(O)c1ccc(Cl)cc1	.	.	.	.	.
COCCCNC(=O)c1c(N)n(Cc2ccco2)c2nc3ccccc3nc12	.	81.0	.	75.9	71.9
CC(=O)C1(c2ccccc2)CCN(C(=O)C2CCC(=O)N(CCc3cccc(F)c3)C2)CC1 (stereo not given)	.	/	.	/	.
SMILES	IMP-1 inhibitor	Runt-SMMHC FRET	VIM-2 inh	Runt-CBFb FRET	RanGTP-Imp inh
NC(=O)CSP(=O)(c1ccccc1)c1ccccc1	.	.	.	.	/
Cc1c(O)ccc(C(=O)CN2CC(C)OC(C)C2)c1O (stereo not given)	.	/	.	/	.
COc1ccc(-c2n(-c3ccccn3)c3ccccc3[n+]2-c2ccccn2)cc1	.	.	.	.	.
O=C1/C(=C\c2ccc(Cl)c(Cl)c2)N2CCC1CC2	.	.	.	.	.
CC1(C)OC(c2ccccc2)=C/C(=C/C=C2C(=O)NC(=O)NC2=O)O1	4.6	.	.	.	.
C=C1C[C@@H]2[C@H](CC[C@]3(C)C(=O)CC[C@@H]23)[C@@]2(C)C=CC(=O)C=C12	.	.	.	.	.
N#Cc1c(Cl)nc(Cl)c2c1CCN(Cc1ccccc1)C2	.	60.8	.	.	.
Cc1cc(N2CCCCC2)ccc1C=C1C(=O)N(C)C(=S)N(C)C1=O	7.4	.	.	.	.
CCOP(=O)(OCC)C(O)c1ccc(OC)cc1 (stereo not given)	.	.	.	.	.
COCCOC(=O)c1c(N)n(Cc2ccco2)c2nc3ccccc3nc12	.	.	.	/	19.5
Nc1c(C(=O)NCC2CCCO2)c2nc3ccccc3nc2n1Cc1ccco1 (stereo not given)	.	81.0	.	.	63.7
CC(C)c1ccc(NC(=O)N2C[C@H]3C[C@@H](C2)c2cccc(=O)n2C3)cc1	.	/	.	/	.
Cc1cc(OC(C)C(=O)NCc2cccnc2)c2c3c(c(=O)oc2c1)CCC3 (stereo not given)	.	/	8.4	/	.
O=P(O)(O)Cc1ccccc1OP(=O)(c1ccccc1)c1ccccc1	.	.	9.9	.	?
COc1ccc(C(C)=O)cc1CC(C(=O)c1ccc(Br)cc1)N(C)C (stereo not given)	6.0	.	.	.	.
CCOC(=O)c1c(C)n(CCOC)c2ccc(O)cc12	.	.	.	.	.
CCCCn1c(=O)c(C(=O)NCc2ccco2)c(O)c2ccccc21	.	.	.	.	.
Cc1cc(OCC(=O)N2CCC(C(N)=O)CC2)c2c3c(c(=O)oc2c1)CCCC3	.	/	8.6	/	.
CC(=O)c1c(C)n(CC2CCCO2)c2ccc(O)cc12 (stereo not given)	.	.	.	.	.
COc1ccc(Cn2c(N)c(C(=O)NCc3ccco3)c3nc4ccccc4nc32)cc1OC	.	57.2	.	.	/
CCCCCn1c(NC(=O)c2ccco2)c(C(=O)OCC)c2nc3ccccc3nc21	.	102.0	.	.	79.4
O=C1NC(=S)NC(=O)C1=Cc1ccc(OCC(=O)N2CCCC2)cc1	.	/	.	/	.
COc1c(C)cc(C(=O)C2CCCN(Cc3ccccn3)C2)cc1C (stereo not given)	.	.	.	.	.
Cc1cc(=O)oc2cc(OCC(=O)N3CCN(Cc4ccc5c(c4)OCO5)CC3)ccc12	.	/	9.7	/	.
C=CCNC(=O)c1c(N)n(CCN2CCOCC2)c2nc3ccccc3nc12	.	.	.	81.2	80.1
CCCNc1nc(OC)nc(N2CC3CC(C2)c2cccc(=O)n2C3)n1 (stereo not given)	.	.	.	.	?
Nc1c(C(=O)NC2CCCC2)c2nc3ccccc3nc2n1CC1CCCO1 (stereo not given)	.	82.0	.	.	97.3
COCCNC(=O)c1c(NC(=O)c2ccc(Br)o2)n(Cc2ccccc2)c2nc3ccccc3nc12	.	/	.	.	58.4
O=C(Nc1ccc(F)cc1)N1CC2CC(C1)c1cccc(=O)n1C2 (stereo not given)	.	.	.	/	21.4
